# Screens (PubChem)
# Diaphorase act – diaphorase activation or chemical reduction counter-screen. Diaphorase/resazurin coupled assay, resorufin fluorescence, 16 min; hits give high values; 1 = vehicle wells, 0 = NADH-free wells. activation factor at 20 µM. 190,000 compounds, 0.005% hits. AID 1229;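 active means diaphorase activity raised at least twofold by the compound at 20 µM; inactive means activation factor below 2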
#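 Material: Purified diaphorase enzyme from Clostridium kluyveri | Buffer or medium: 50 mM HEPES pH 7.4 with 4.542 mM MgCl2, 0.005% Tween 20 | Times: 16 min enzyme reaction, ambient temperature | Signal: Red resorufin fluorescence at 544/590 nm excitation/emission | Measure: Increased resorufin signal from activators or reducing compounds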
# Diaphorase inh – counter-screen for diaphorase-based assays: diaphorase inhibitors and chemical oxidizers; diaphorase resazurin-to-resorufin fluorescence, NADH, 16 min; bacterial (C. kluyveri) enzyme, not human; inhibition, % at 20 µM; 190,000 compounds, 0.69% hits; AID 1217;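 active means primary screen inhibition at 20 µM above a set limit, cut at about 50% in these data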;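 further: plate controls were DMSO with full reaction for no effect and wells lacking NADH for full effect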
#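 System: Diaphorase enzyme from Clostridium kluyveri | Amount: Enzyme working solution with 0.14 U/mL diaphorase | Benchmarks: No-NADH positive control and DMSO neutral control | Signal: Fluorescence of resorufin formed from resazurin, Ex 544/Em 590 nm | Schedule: 16-min room-temperature incubation before reading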
# PfGluPho inh – PfG6PD (Plasmodium falciparum) enzyme inhibition; PfGluPho enzyme, NADPH resazurin-diaphorase fluorescence; inhibition, % at 20 µM; 350,000 compounds, 0.78% hits; AID 504690;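 active means inhibition reaching at least a set limit at 20 µM in the primary screen, cut at about 59% in these data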;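 further: 0% = DMSO wells with substrate and 100% = DMSO wells lacking glucose-6-phosphate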
# Tb hexokinase – T. brucei hexokinase 1 inhibition. AID 1430. inhibition, % at 10 µM. 220,000 compounds, 0.11% hits. recombinant TbHK1, G6PDH-coupled NADH A340;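 active means inhibition of 50% or more in the single-dose primary screen; inactive means inhibition below 50%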
# HKDC1 inhibitor – inhibitors of human hexokinase HKDC1. Q2TB90. recombinant HKDC1, G6PDH/diaphorase resazurin coupled fluorescence. inhibition, % at 20 µM. 340,000 compounds, 0.16% hits. AID 493160;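 active means inhibition above about 35% when tested at 20 µM, limit read from the data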;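 further: plate controls were DMSO wells with enzyme for no effect and DMSO wells lacking enzyme for full effect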
# Target sequence (Q2TB90 whole entry, looked up): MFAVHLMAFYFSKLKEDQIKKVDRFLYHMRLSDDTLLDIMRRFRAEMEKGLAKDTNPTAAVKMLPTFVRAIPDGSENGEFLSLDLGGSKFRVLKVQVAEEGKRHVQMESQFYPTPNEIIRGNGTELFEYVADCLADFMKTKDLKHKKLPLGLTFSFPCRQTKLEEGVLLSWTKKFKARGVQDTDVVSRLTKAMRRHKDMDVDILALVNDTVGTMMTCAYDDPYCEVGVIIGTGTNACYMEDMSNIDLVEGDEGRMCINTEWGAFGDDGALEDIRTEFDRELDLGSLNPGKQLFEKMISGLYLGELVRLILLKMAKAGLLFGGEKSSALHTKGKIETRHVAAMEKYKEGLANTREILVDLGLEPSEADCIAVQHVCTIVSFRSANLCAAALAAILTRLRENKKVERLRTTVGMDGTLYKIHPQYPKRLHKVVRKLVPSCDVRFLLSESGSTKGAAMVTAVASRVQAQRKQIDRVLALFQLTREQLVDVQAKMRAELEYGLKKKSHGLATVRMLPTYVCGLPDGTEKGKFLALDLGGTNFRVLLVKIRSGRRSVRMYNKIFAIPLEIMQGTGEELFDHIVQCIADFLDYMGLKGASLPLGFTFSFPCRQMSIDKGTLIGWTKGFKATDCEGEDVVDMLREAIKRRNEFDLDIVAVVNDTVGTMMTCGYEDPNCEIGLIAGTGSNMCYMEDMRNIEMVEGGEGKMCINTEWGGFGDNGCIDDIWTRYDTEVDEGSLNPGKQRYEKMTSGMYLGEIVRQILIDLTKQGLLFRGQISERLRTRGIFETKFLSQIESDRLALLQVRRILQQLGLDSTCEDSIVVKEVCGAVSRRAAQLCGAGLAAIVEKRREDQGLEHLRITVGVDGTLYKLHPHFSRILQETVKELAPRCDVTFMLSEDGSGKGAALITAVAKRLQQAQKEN
#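 System: Recombinant HKDC1 hexokinase | Amount: HKDC1 at 5 µg/mL | Reagent: Glucose with 1 mM ATP | Doses: Single 20 µM dose | Incubation: Reaction time 90 min, room temperature, protected from light | Signal: Coupled resazurin fluorescence, excitation 525 nm, emission 613 nm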
# G6PDH counter – counter-screen for G6PDH assay hits: L. mesenteroides G6PDH inhibition; Purified L. mesenteroides G6PDH, diaphorase/resazurin coupled fluorescence, 45 min; inhibition, % at 5 µM; 200,000 compounds, 0.12% hits; AID 1020; in the data active means inhibition above about 50%
# * marks the source's active call; other numbers are inactive results; x = not tested or not shown. This is a sample that favours compounds with a hit; in the whole collection about 1.3% have one here.
SMILES,Diaphorase act,Diaphorase inh,PfGluPho inh,Tb hexokinase,HKDC1 inhibitor,G6PDH counter
Cc1c(O)c2ccccc2n(-c2ccccc2)c1=O,x,x,11,x,4,x
O=C(CN1CC(=O)Oc2ccccc21)OCC(=O)c1ccc(F)cc1,0.5,51*,-21,9,4,28
CN=c1scc(-c2ccccc2F)n1/N=C/c1ccc(O)c(O)c1O,0.3,68*,40,8,19,5
O=c1c2ccccc2oc2ccc(-c3ccc4[nH]ccc4c3)cc12,x,x,-1,x,3,x
Cc1ccc(C(=O)N/C(=C\c2ccccc2F)c2nc(=S)[nH][nH]2)cc1,0.5,51*,1,-16,-14,4
COc1ccc(C2=NS(=O)(=O)N(C)C(C(=O)N3CCC(C(N)=O)CC3)=C2)cc1,x,x,14,x,1,x
NC(=O)C1CCN(c2nc(-c3cccs3)cs2)CC1,x,x,73*,x,2,x
CCCCn1c(C)cc2cc(O)ccc21,0.7,32,11,1,3,57*
O=C(COC(=O)CCSc1ccc(Cl)cc1)NCCc1ccccc1,0.4,55*,1,-3,-1,-6
COc1cc(/C=C(\C#N)c2nc3ccccc3s2)cc([N+](=O)[O-])c1O,0.1,85*,-9,45,20,6
CCOC(=O)c1cc2c(=O)n3ccccc3nc2n(Cc2ccco2)c1=NC(=O)c1ccccc1OC,0.2,80*,7,-16,-13,-1
COc1ccc2nc(Nc3sc4c(c3C(N)=O)CCCC4)sc2c1,0.7,26,67*,-10,1,-13
O=C(NC(=S)N(CCCCO)C1CCCCC1)c1sc2ccccc2c1Cl,0.3,72*,20,9,-7,8
NC(=O)Cc1ccc(Nc2nnc(-c3ccc(O)cc3)c3ccccc23)cc1,0.9,6,-11,-24,18,-16
CN1CC2(Cc3c1ccc1ccccc31)C(=O)OC(C)(C)OC2=O,0.5,51*,21,6,25,7
COc1cccc(OC)c1-c1nn2c(-c3cc(-c4ccccc4)n[nH]3)nnc2s1,0.8,15,32,-17,44*,0
O=C(CCNC(=O)c1ccccc1Cl)Nc1ccc(Cl)c(C(F)(F)F)c1,0.9,10,5,37,8,9
O=C(NCc1ccccc1)c1ccc2c(=O)[nH]c3c(C(=O)NCC4CCCO4)sc(=S)n3c2c1 (stereo not given),0.3,70*,17,-8,35,-2
c1ccc2[nH]c(CCCc3nc4ccccc4[nH]3)nc2c1,x,x,-18,x,1,x
N#CCSc1ccc(-c2nc3ccccc3[nH]2)cn1,0.4,58*,23,-24,1,11
Cc1onc(-c2ccccc2)c1C(=O)NC(=S)NNC(=O)c1ccc(O)cc1O,0.7,26,-42,-23,-40,-6
CCOC(=O)c1c2ccc(OCC(=O)N/N=C/c3ccccc3C(F)(F)F)cc2n2ccccc12,0.5,52*,x,-10,x,38
CC(C)(C)N=C1C([N+](=O)[O-])=CC=C2C1=NC1(CCCCC1)N2O,0.2,76*,25,5,12,39
Oc1ccc2ccccc2c1-c1sc(Nc2ccccc2)n[n+]1-c1ccc(F)cc1,x,x,6,x,11,x
COC1OC2COC(c3ccccc3)OC2C(O)C1NC(=O)c1ccccc1 (stereo not given),x,x,-13,x,-10,x
SMILES,Diaphorase act,Diaphorase inh,PfGluPho inh,Tb hexokinase,HKDC1 inhibitor,G6PDH counter
Cc1c(NC(=O)CSc2ccccc2F)c(=O)n(-c2ccccc2)n1C,0.5,50*,-5,11,-2,1
Cc1cccc(NC(=O)CN(CC2CCCO2)C(=O)c2cc(S(=O)(=O)N(C)C)ccc2F)c1C (stereo not given),x,x,-4,x,-7,x
O=C1/C(=C\c2ccc([N+](=O)[O-])cc2)CCc2ccccc21,0.9,12,14,-4,4,6
CCN1CCN(Cc2ccc(NC(=O)c3ccc(C)c(NC(=O)c4ccno4)c3)cc2C(F)(F)F)CC1,x,x,18,0,4,x
CC(C)Oc1ccccc1NC(=O)CSc1nccn1C,x,x,-10,x,-2,x
COC1=CC(=O)C(O)=C(CCCCCCC/C=C/CCCCCCCC2=C(O)C(=O)C=C(OC)C2=O)C1=O,x,x,-27,x,31,x
Cc1cccc(C(O)c2cnc(C)n2Cc2ccccc2)c1 (stereo not given),x,x,-4,x,x,x
COc1cc(C2CC(=O)NC3=C2C(=O)CC(C)(C)C3)cc(OC)c1O (stereo not given),0.8,21,3,3,5,50*
CCOc1ccc(-n2c(=S)sc3c(=O)[nH]c(SCC(=O)NCc4ccco4)nc32)cc1,0.6,43,-19,16,2,-3
CC(=O)Nc1ccc(S(=O)(=O)Oc2ccc3c(c2)C(C)=CC(C)(C)N3)cc1,0.7,27,x,16,x,12
N#Cc1sc2nc(-c3ccccc3)cc(-c3ccco3)c2c1N,0.4,62*,28,-1,23,-40
COc1ccc(/C=N/N2CCN(c3ccccc3)CC2)cc1Br,x,x,12,x,-7,x
CN(C)C(CNC(=O)c1cc(S(=O)(=O)N2CCOCC2)ccc1Cl)c1cccs1 (stereo not given),x,x,9,x,-5,x
COC1=C(OC)C(=O)C(CCCCCCCCCCO)=C(C)C1=O,0.4,57*,x,x,x,63*
CCCN(CCC)C(=O)c1cc([N+](=O)[O-])cc2c1-c1ccc([N+](=O)[O-])cc1C2=C(C#N)C#N,x,x,54,-3,41*,x
CC(=O)Oc1cc2oc(=O)cc(C)c2cc1OC(C)=O,0.5,52*,-20,-13,0,45
O=C(O[C@@H]1Cc2c(O)cc(O)cc2O[C@@H]1c1cc(O)c(O)c(O)c1)c1cc(O)c(O)c(O)c1,0.3,74*,x,x,x,5
CCOc1ccc(-n2c(=S)sc3c(=O)[nH]c(SCC(=O)N4CCC(C)CC4)nc32)cc1,0.4,62*,-29,-22,7,0
CC(C)(C)c1ccc(-n2ncc3c2CCCC3NC(=O)c2ccco2)cc1 (stereo not given),x,x,-24,x,x,x
O=C(/C=C/c1cccc([N+](=O)[O-])c1)c1ccc([N+](=O)[O-])o1,x,x,98*,x,55*,x
C[N+]1=C(/C=C/Nc2ccccc2Cl)C(C)(C)c2ccccc21,0.9,11,-6,-28,13,-6
Cc1c(Cc2ccccc2)c(=O)oc2c(O)c(O)ccc12,0.3,73*,-9,15,9,40
CN(C)S(=O)(=O)c1cc(NC(=O)COC(=O)c2nc(Cl)ccc2Cl)ccc1Cl,x,x,10,x,-4,x
O=C1C(=O)c2ccccc2C([O-])=C1[n+]1ccccc1,x,x,-16,-24,10,x
